Some results are limits rather than exact numbers.

The target in one test is T1, LATS2 (Homo sapiens, UniProt Q9NRM7).
T1 sequence (Q9NRM7 553-1088 limits assumed): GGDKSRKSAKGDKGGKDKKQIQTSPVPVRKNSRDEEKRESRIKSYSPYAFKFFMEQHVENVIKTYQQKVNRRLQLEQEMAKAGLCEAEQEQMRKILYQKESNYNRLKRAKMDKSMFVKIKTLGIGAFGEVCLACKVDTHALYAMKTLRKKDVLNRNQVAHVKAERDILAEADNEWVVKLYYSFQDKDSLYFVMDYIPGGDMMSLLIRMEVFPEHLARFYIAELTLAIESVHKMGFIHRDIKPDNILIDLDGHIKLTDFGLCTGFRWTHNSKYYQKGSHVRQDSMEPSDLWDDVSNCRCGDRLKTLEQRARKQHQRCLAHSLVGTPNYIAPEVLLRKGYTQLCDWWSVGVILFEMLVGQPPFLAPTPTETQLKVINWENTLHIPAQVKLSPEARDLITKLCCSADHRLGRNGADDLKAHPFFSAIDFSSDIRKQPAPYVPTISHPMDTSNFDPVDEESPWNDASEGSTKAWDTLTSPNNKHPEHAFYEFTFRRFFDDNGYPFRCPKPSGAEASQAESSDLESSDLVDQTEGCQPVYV
The experiment in a line: Kinase assay. The test is classed as biochemical. The method in brief: (§1)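 LATS1 and LATS2 activity was measured with a fluorescence kinase/ADP kit following the maker's protocol in 384-well format. IC50 came from dose-response inhibition curves at 400 μM ATP. Mode of inhibition was assessed from Lineweaver-Burk plots of reaction velocity at ATP 100 to 400 μM. Three independent experiments, means ± SD.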

In the next test the target is T2, LATS1 (Homo sapiens, UniProt O95835).
T2 sequence (O95835 589-1130 limits assumed): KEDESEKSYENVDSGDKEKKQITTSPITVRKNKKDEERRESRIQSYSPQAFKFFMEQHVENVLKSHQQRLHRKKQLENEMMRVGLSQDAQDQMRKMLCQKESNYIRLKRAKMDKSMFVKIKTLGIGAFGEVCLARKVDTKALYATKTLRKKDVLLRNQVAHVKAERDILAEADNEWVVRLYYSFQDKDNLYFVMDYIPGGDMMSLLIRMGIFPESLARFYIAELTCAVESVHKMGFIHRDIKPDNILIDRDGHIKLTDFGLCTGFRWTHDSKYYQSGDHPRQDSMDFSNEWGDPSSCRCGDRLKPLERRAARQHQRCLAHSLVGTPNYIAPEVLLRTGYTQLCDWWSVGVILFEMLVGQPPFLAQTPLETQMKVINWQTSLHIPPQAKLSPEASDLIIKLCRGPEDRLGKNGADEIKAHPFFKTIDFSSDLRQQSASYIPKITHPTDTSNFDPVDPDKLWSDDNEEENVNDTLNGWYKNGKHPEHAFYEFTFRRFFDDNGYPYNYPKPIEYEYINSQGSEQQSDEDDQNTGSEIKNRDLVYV
Nature of the test: Kinase assay. The test is classed as biochemical. In short, it runs like this: as §1

In test [1] the test system is SKOV3 cells. Nature of the test: Growth in U-bottom low-attachment plates. The test is classed as cell-based, Human. Conditions: with GA-017, 4 days, Fig. 3J.
In a further test the target is T3, SGK3 (Homo sapiens, UniProt Q96BR1).
T3 sequence (Q96BR1 1-496): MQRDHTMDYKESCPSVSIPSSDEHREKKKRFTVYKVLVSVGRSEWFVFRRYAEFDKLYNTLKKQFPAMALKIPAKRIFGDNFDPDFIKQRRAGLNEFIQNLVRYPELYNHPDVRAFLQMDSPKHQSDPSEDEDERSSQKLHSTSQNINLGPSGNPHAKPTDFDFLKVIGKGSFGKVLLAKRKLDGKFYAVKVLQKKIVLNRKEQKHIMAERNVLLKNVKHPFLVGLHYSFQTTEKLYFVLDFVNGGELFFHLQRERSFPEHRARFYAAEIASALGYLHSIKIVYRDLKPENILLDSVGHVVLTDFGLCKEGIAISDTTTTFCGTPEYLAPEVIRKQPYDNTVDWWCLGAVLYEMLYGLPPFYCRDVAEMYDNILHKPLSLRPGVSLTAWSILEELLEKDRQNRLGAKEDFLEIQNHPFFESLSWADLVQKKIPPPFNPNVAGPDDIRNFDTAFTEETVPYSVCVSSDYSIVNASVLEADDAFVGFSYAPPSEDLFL
Nature of the test: Kinase panel assay. It counts as biochemical.

Another test relates to MDCK cells. The experiment in a line: Cyst culture in Matrigel. The test is classed as cell-based, canine. Conditions: 10 μM, 6 days. The method in brief:
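MDCK cells at 1.1 × 10^4 cells/ml in medium with 0.2% Matrigel GFR were plated onto a pre-set Matrigel GFR layer (15 min, 37 °C). Medium holding 10-fold concentrated test compound or DMSO was added, and plates were incubated for 6 days at 37 °C. Cysts (>30 μm diameter) were counted and sized by automated imaging. Three independent experiments, means ± SD, Student's t test.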

For test [2], the system named is SKOV3 cells. The experiment in a line: Growth in gellan gum–containing medium. Conditions: 10 μM, maximally effective concentration. It counts as cell-based, Human. In short, it runs like this: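 SKOV3 cells were suspended in medium with 0.015% (w/v) gellan gum and seeded at 2000 cells/well in 96-well flat-bottom low-attachment plates, 37 °C, 5% CO2. A test compound concentration series or DMSO vehicle was applied for 4 days. Cell number was read by ATP assay and expressed as % of DMSO control.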

Test [3] has as its system SKOV3 cells. Nature of the test: Growth in 2D monolayer culture, ATP assay. It counts as cell-based, Human. Conditions: 10 μM; Fig. 1D. The method in brief:
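SKOV3 monolayers were grown in medium without gellan gum on cell-attachable 96-well flat-bottom plates at 700 cells/well, 37 °C, 5% CO2, humidified. Cultures received 10 μM test compound or DMSO vehicle. Cell number was followed over time by ATP assay, and each day's value was normalized to day 0.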

For test [4], the system named is mouse intestinal organoids. The experiment in a line: Organoid culture in Matrigel. The test is classed as cell-based. Conditions: 10 μM, up to 9 days, vs vehicle.
The test system of test [5] is LATS1-deleted or LATS2-deleted SKOV3 cells. The experiment in a line: Growth of LATS knockout cells in U-bottom low-attachment plates, ATP assay. It counts as cell-based, Human. Conditions: 10 μM, 4 days.
The next test deals with T4, SGK2 (Homo sapiens, UniProt Q9HBY8).
T4 sequence (Q9HBY8 1-367): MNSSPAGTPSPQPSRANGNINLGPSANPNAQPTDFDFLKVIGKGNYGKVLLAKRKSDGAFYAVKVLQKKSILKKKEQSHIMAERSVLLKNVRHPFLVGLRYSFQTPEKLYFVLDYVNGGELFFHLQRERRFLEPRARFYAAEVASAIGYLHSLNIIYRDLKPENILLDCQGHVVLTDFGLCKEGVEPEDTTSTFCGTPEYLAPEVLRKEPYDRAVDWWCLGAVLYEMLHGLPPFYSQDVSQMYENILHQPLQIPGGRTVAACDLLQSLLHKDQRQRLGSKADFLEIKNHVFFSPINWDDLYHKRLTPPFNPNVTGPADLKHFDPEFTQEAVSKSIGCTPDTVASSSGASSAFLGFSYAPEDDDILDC
The experiment in a line: Kinase panel assay. It counts as biochemical.

For a further test, the target named is p70S6K (Homo sapiens, UniProt P23443). Nature of the test: Kinase panel assay. It counts as biochemical.
Sequence of p70S6K (P23443 whole entry): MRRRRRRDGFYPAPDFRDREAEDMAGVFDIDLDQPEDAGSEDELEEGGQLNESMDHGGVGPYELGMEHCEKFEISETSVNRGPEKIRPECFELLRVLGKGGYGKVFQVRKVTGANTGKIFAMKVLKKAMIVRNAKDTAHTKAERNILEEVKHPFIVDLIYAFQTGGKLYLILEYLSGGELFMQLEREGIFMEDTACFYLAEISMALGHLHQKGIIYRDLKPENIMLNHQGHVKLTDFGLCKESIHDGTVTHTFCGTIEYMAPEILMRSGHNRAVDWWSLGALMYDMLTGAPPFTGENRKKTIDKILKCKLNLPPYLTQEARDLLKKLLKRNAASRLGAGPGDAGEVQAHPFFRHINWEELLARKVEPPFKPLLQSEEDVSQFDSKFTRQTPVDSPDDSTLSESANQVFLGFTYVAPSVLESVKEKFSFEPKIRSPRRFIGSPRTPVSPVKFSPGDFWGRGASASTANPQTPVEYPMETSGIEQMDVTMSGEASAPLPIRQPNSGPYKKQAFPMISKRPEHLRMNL
A further test deals with A431 cells. Nature of the test: Hanging drop cell culture, ATP assay. It counts as cell-based, Human. Particulars: 10 μM, 2 days. In short, it runs like this: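 A431 cells at 50,000 cells/ml received 10 μM test compound or DMSO. They were then hung as 10 μl drops (15 per lid) over a PBS-filled dish and cultured 2 days at 37 °C. Pooled drops were assayed for cell number by ATP assay, as % of DMSO control. 11 independent experiments, means ± SD, Student's t test.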

In the next test the target is PKACα (Homo sapiens, UniProt P17612). The experiment in a line: Kinase panel assay. The test is classed as biochemical.
For a further test, the target named is PKACβ (Homo sapiens, UniProt P22694). The experiment in a line: Kinase panel assay. The test is classed as biochemical.
The target of the next test is MSK1 (Homo sapiens, UniProt O75582). Nature of the test: Kinase panel assay. It counts as biochemical.
Sequence of MSK1 (O75582 whole entry): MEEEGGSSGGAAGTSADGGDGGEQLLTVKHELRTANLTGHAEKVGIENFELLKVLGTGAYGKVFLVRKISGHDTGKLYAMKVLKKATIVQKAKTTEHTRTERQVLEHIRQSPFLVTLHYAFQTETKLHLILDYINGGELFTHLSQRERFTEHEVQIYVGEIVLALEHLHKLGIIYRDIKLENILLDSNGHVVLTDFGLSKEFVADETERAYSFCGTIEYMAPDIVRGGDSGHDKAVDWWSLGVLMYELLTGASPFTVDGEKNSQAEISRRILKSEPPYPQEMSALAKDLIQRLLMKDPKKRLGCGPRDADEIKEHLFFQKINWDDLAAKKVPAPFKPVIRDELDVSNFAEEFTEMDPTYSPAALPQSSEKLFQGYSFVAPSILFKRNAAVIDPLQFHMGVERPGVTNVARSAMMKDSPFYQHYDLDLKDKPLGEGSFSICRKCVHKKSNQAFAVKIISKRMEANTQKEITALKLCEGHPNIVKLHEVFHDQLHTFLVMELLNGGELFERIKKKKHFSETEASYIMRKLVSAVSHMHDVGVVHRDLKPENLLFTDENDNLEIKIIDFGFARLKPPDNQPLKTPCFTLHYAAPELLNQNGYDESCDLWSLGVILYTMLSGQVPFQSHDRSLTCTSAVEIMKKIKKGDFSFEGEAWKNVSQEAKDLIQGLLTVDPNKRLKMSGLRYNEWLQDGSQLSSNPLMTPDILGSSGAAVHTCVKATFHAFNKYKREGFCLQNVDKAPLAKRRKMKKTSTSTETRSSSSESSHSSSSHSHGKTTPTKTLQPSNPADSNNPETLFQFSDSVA

Regarding `CC/C(=N\NC(=O)C(C)Nc1ccccc1)c1ccc(O)c(C)c1O` (stereo not shown) [GA-002, (E)-N'-(1-(2,4-dihydroxy-3-methylphenyl)propylidene)-2-(phenylamino)propanehydrazide], at LATS2 (compared with GA-017, Fig. S7), the “inhibition of LATS2” value is given as “comparable inhibition”. Further, at LATS1 (compared with GA-017, Fig. S7), the “inhibition of LATS1” value was “comparable inhibition”.

For Verteporfin, the “effect on the growth-promoting effect of GA-017” value in the test with SKOV3 cells [1] is reported as “abolished the growth-promoting effect of GA-017”.

Turning to `CC/C(=N\NC(=O)NCc1cccc(O)c1)c1ccc(O)c(C)c1O` [GA-017, (E)-2-(1-(2,4-dihydroxy-3-methylphenyl)propylidene)-N-(3-hydroxybenzyl)hydrazine-1-carboxamide], the IC50 at SGK3 was < 40 nM; against LATS2, 3.92 ± 0.42 nM; against SGK2, < 40 nM; on LATS1, 4.1 ± 0.79 nM; against p70S6K, < 40 nM; against PKACα, < 40 nM. In addition, the IC50 against PKACβ and against MSK1 was < 40 nM in each case. Also, the “number of cysts versus vehicle control (DMSO)” value with MDCK cells came to 1.5 fold. Moreover, in the test on SKOV3 cells [2], the “increase in the number of SKOV3 cells” value is listed as “over 2 fold”. The values for the Ki at LATS2 and at LATS1 were 0.25 ± 0.03 nM and 0.58 ± 0.11 nM, respectively. Further, the “cell growth under 2D conditions” value with SKOV3 cells [3] is listed as “did not affect cell growth”. Also, the “ex vivo formation of intestinal organoids” value in [4] is listed as “significantly enhanced the ex vivo formation of intestinal organoids”. Also, in [5], the “growth-promoting effect on LATS1- or LATS2-deleted cells” value is recorded as “did not exhibit a growth-promoting effect”. In the test with A431 cells, the “growth of spheroids formed in hanging drops” value is recorded as “promoted the growth of spheroids”.

(Values after publication PMC8988011 (The Journal of Biological Chemistry, 2022).)
